From PubChem BioAssay
CHO parental Ca – signal in parental CHO cells, OX1R antagonist counter-screen | parental CHO-K1, ATP-induced calcium, Fluo-8 fluorescence | inhibition, % at 5.6 µM | 0.63% of 330,000 active;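 active means inhibition above that plate's mean sample inhibition plus 3 SD, cut at about 26% in these data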
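Material: Parental CHO cells | Reagent: ATP | Compound dosing: Single nominal dose of 5.6 µM per compound | Detection: Intracellular calcium via Fluo-8 no-wash fluorescent dye | Read-out: % inhibition of ATP-induced calcium mobilization | Benchmarks: Low control ATP plus DMSO, high control DMSO only | Replicates: Singlicate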
TAAR1 antagonist – human TAAR1 antagonism. Q96RJ0. CHO RD-HGA16 TAAR1, Fluo-8 calcium fluorescence, antagonist. inhibition, % at 3 µM. 1.5% of 360,000 active. AID 624466;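 active means inhibition above a per-plate cutoff, the mean inhibition of test compounds on that plate plus 3 SD, cut at about 49% in these data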
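Test system: RD-HGA16 CHO cells with stable hTAAR1 and Gα16 / Probe or stimulus: EC80 β-phenethylamine stimulus / Times: seeding 17-24 h prior, 75-min 37 °C, 30-min RT dye loading / Detection: Fluo-8 calcium-sensitive fluorescence / Read-out basis: % inhibition scaled between DMSO and EC80 PEA controls / Repeats: singlicate, one well per test compound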
GalR3 antagonist – human GalR3 antagonism | HEK293 GalR3-CNG cAMP membrane potential fluorescence; galR3 body fused to GalR1 C-terminus | inhibition, % at 3 µM | 0.44% of 360,000 active | AID 651719;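 active means inhibition above the screen-wide average plus 3 SD, cut at about 13% in these data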;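 further: forskolin and galanin both at EC90 stimulate the cells; cAMP rise reported by CNG channel membrane potential dye signal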
Target sequence (O60755 1-299 limits assumed): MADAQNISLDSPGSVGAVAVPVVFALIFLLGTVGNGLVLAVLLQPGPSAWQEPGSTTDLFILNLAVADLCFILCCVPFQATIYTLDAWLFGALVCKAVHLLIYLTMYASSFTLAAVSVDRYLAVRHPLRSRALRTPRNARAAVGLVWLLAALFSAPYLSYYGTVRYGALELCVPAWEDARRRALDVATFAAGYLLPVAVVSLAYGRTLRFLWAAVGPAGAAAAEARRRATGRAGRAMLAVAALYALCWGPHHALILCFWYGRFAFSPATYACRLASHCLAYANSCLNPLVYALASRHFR
OX1R antag-1 – OX1R (human) antagonism; O43613; OX1R-expressing cells, FRET antagonist read-out; inhibition, % at 6.6 µM; 1.8% of 330,000 active; AID 485270; in the data active means inhibition mostly above about 38%, no sharp cut-off; inactive means mostly below about 40%
Target sequence (O43613 whole entry, looked up): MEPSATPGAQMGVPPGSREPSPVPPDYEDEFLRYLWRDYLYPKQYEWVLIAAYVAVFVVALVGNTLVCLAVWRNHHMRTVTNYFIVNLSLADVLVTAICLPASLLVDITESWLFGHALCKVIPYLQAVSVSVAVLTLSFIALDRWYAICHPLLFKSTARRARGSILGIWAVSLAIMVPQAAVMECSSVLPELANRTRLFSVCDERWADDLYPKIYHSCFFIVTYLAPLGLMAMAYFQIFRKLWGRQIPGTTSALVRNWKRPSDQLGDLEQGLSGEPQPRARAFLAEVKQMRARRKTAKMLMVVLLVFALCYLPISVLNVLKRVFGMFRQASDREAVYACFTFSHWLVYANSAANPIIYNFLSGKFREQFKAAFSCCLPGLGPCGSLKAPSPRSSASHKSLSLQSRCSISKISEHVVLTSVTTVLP
TAAR1 ag – agonists of human TAAR1. Q96RJ0. CHO RD-HGA16 TAAR1, Fluo-8 calcium fluorescence; vehicle wells 0%, saturating PEA agonist 100%. activation, % at 3 µM. 0.99% of 360,000 active. AID 624467;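 active means activation above the mean activation of all test compounds in the run plus 3 SD, cut at about 38% in these data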
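System: CHO-derived RD-HGA16 cells with stable Gα16 and human TAAR1 / Times: 17-24 h plating, Fluo-8 75 min 37 °C, 30 min RT / Technique: calcium-sensitive Fluo-8 signal, excitation 470-495, emission 515-575 nm / Measure: % activation relative to PEA EC100 response / Benchmarks: DMSO and PEA EC100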
OX1R antag-2 – antagonists of human orexin 1 receptor; O43613; CHO/OX1R cells, Fluo-8 calcium fluorescence, orexin A; inhibition, % at 5 µM; 0.43% of 330,000 active;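 active means inhibition above its plate's threshold, mean inhibition of all tested compounds on the plate plus 3 SD, cut at about 37% in these data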
OX1R HTRF confirm – OX1R (human) antagonism, HTRF confirmed | shares compounds with OX1R antag-1 | 49% of 1,800 active | OX1R-expressing cells, HTRF antagonist assay | inhibition, % at 6.6 µM; in the data active means inhibition above about 55%;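 further: CHO cells expressing OX1R stimulated with orexin A at about EC80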
CHO-K1 HTRF cnt – counter-screen for OX1R antagonists: effect in parental CHO-K1 cells | shares compounds with OX1R antag-1 | HTRF counterscreen | inhibition, % at 6.6 µM | 48% of 1,800 active | AID 493232; in the data active means inhibition above about 17%
Of the large screens only hits and unclear results are named; the others gave an inactive call (follow-up assays come after a bar, where shown). Rows were chosen to be rich in hits. Some 4.2% of all compounds tested hit in one or more screens of this group.

COc1cc([N+](=O)[O-])c(C(=O)N2CCOCC2)c([N+](=O)[O-])c1	OX1R antag-1 94 | OX1R HTRF confirm inactive | CHO-K1 HTRF cnt 42
CCOC(=O)C(=O)N=Nc1c(O)n(C)c2ccccc12	OX1R antag-1 183 | OX1R HTRF confirm inactive | CHO-K1 HTRF cnt 75
CCSc1ccc([C@@H]2[C@H]3C(=O)N(CC)C(=O)[C@H]3[C@]3(C(=O)OC)CCCCN23)cc1OC	OX1R antag-1 84 (no result: TAAR1 antagonist, GalR3 antagonist, TAAR1 ag) | OX1R HTRF confirm 76 | CHO-K1 HTRF cnt inactive
CCC(C)(C)NC(=O)c1ccc2c(c1)S(=O)(=O)c1ccccc1C2=O	none
CCOC(=O)N1CCN(C2=C(NS(=O)(=O)c3ccc(NC(C)=O)cc3)C(=O)c3ccccc3C2=O)CC1	OX1R antag-1 83 | OX1R HTRF confirm 59 | CHO-K1 HTRF cnt 83
CC1CC(C)CN(C(=O)C2CCCN(S(=O)(=O)c3cnc[nH]3)C2)C1 (configuration not stated)	none
O=C(O)c1ccc2c3c(ncnc13)-c1ccccc1C2=O	OX1R antag-1 186 (no result: TAAR1 antagonist, GalR3 antagonist, TAAR1 ag) | OX1R HTRF confirm 58 | CHO-K1 HTRF cnt 98
OC1(c2ccc(Cl)cc2)CCN(Cc2cn[nH]c2-c2ccccc2)CC1	none
COc1cccc2c1C(=O)c1c(O)c3c(c(O)c1C2=O)C[C@@](O)(C(C)=O)C[C@@H]3O[C@H]1C[C@H](N)[C@H](O)[C@H](C)O1	none (no result: CHO parental Ca, GalR3 antagonist, OX1R antag-1, OX1R antag-2)
CCn1c(O)c(/C=C2\C=Nc3ccccc32)sc1=O	OX1R antag-1 86 | OX1R HTRF confirm 86 | CHO-K1 HTRF cnt inactive
COc1ccc(CCn2c(=N)c(C(=O)NCCN3CCOCC3)cc3c(=O)n4cccc(C)c4nc32)cc1OC	none
CCCSc1cc(NCCOC(C)=O)c([N+](=O)[O-])c2nonc12	OX1R antag-1 82 | OX1R HTRF confirm inactive | CHO-K1 HTRF cnt 61
COc1ccccc1OCCCOc1cccc(/C=C2\SC(=O)NC2=O)c1	OX1R antag-1 78.1 | OX1R HTRF confirm inactive | CHO-K1 HTRF cnt 21.6
O=C1c2cccc3cccc(c23)C(=O)N1c1ccncc1	OX1R antag-1 110.6 | OX1R HTRF confirm inactive | CHO-K1 HTRF cnt 66.8
Cn1c(O)c(N=NC(=O)c2ccco2)c2ccccc21	OX1R antag-1 166 | OX1R HTRF confirm 83 | CHO-K1 HTRF cnt 53
COc1ccc(CCn2c(=N)c(C(=O)N3CCN(C)CC3)cc3c(=O)n4ccccc4nc32)cc1	OX1R antag-1 105 | OX1R HTRF confirm inactive | CHO-K1 HTRF cnt 51
O=c1oc2ccccc2cc1-c1cn2ccccc2n1	OX1R antag-1 95 | OX1R HTRF confirm 72 | CHO-K1 HTRF cnt 20
Cc1cc(C)cc(Nc2ccc(C(=O)O)cc2N)c1	none
Cc1ccccc1Cn1c([N+](=O)[O-])cnc1C	none
COc1ccc(N(CC(=O)Nc2cccc(C(F)(F)F)c2)S(=O)(=O)c2c(C)[nH]c(=O)[nH]c2=O)cc1	none
CCN1CCN(C2=C(NS(=O)(=O)c3ccc(NC(C)=O)cc3)C(=O)c3ccccc3C2=O)CC1	OX1R antag-1 94 | OX1R HTRF confirm 59 | CHO-K1 HTRF cnt 104
COC(=O)c1cc(C(=O)Nc2cccc(C)n2)cc([N+](=O)[O-])c1	none
CCOC(=O)CN1C(=O)S/C(=C/c2ccc3c(c2)n(C)c(=O)n3C)C1=O	none
COC(=O)c1cccc(OCCCN2CCC(C(O)(c3ccccc3)c3ccccc3)CC2)c1	none (no result: CHO parental Ca, OX1R antag-1, OX1R antag-2)
CC(=O)Nc1sc(N/N=C/c2ccc(N(C)C)cc2)nc1-c1ccc(C)cc1	none (no result: CHO parental Ca, OX1R antag-1, OX1R antag-2)
CCNc1c(C(=O)O)ccc2c1C(=O)c1ccccc1C2=O	OX1R antag-1 97.0 | OX1R HTRF confirm inactive | CHO-K1 HTRF cnt 18.4
Cn1ccnc1SCC(=O)Nc1ccc([N+](=O)[O-])cn1	none (no result: CHO parental Ca, OX1R antag-1, OX1R antag-2)
N#CC1=C(N)Oc2c(oc(CO)cc2=O)C1c1ccsc1 (configuration not stated)	OX1R antag-1 91.6 | OX1R HTRF confirm inactive | CHO-K1 HTRF cnt 17.6
Cc1cnc([N+](=O)[O-])n1CCOC(=O)NC(=O)c1cccc(F)c1	OX1R antag-1 78 | OX1R HTRF confirm 60 | CHO-K1 HTRF cnt inactive
O=C(CCCN1C(=O)C2CCCCN2C1=O)N1CCN(c2ccc([N+](=O)[O-])cc2)CC1 (configuration not stated)	OX1R antag-1 79 | OX1R HTRF confirm inactive | CHO-K1 HTRF cnt 25
O=C(CSc1ccc(-c2ccccc2)nn1)c1ccccc1	OX1R antag-1 82 | OX1R HTRF confirm inactive | CHO-K1 HTRF cnt inactive
CO[C@@]12[C@@H]3N[C@@H]3CN1C1=C(C(=O)C(N)=C(C)C1=O)[C@@H]2COC(N)=O	none (no result: CHO parental Ca, OX1R antag-1, OX1R antag-2)
C=CCNC1=C(Cl)C(=O)c2ccccc2C1=O	OX1R antag-1 140.5 | OX1R HTRF confirm 64.3 | CHO-K1 HTRF cnt 93.6
Cn1ccc2ccc(C3=CC(=O)C[C@H](c4ccc(F)cc4)C3)cc21	none
O=[N+]([O-])c1ccc(CN2CCCCCC2)cc1	none
Cc1ccc2nc(NC(=O)CN(C)S(=O)(=O)c3ccc(Br)s3)sc2c1	none
Clc1cccc(-c2nc3c4ccccc4ccn3c2CC2CCCCC2)c1	none (no result: CHO parental Ca, OX1R antag-1, OX1R antag-2)
O=C1Nc2ccccc2S/C1=C\C(=O)N1CCCC1	none (no result: TAAR1 antagonist, GalR3 antagonist, TAAR1 ag)
N#CC1=C(N)NC(SCc2ccccc2)=C(C#N)C12CCCC2	none
N#CC1=C(N)Oc2c(oc(CO)cc2=O)C1c1cccs1 (configuration not stated)	OX1R antag-1 76.8 | OX1R HTRF confirm inactive | CHO-K1 HTRF cnt 22.0
Cc1cccc(NC(=O)CN2C(=O)N/C(=C\c3ccc(N4CCOCC4)cc3)C2=O)c1	none
CCOc1cc(/C=C(\CC(=O)O)c2nc3ccccc3s2)ccc1OCC(=O)Nc1cccc(C(F)(F)F)c1	none (no result: CHO parental Ca, OX1R antag-1, OX1R antag-2)
Cc1c(Cl)c([N+](=O)[O-])nn1CCCC(=O)N(Cc1ccccc1)Cc1ccccc1	OX1R antag-1 84 | OX1R HTRF confirm 85 | CHO-K1 HTRF cnt inactive
Cc1cccc(N2CCN(C(=O)c3ccnn3C)CC2)c1C	none
Cc1cccn2c(=O)c3cc(C#N)c(=NC(=O)c4ccccc4)n(Cc4ccco4)c3nc12	OX1R antag-1 88.0 | OX1R HTRF confirm inactive | CHO-K1 HTRF cnt 41.5
CCCCCCCCCCCCCCCCCCNc1ccn(C2OC(COP(=O)(O)OCC3OC(n4cc(F)c(=O)[nH]c4=O)CC3O)C(O)C2O)c(=O)n1 (configuration not stated)	none (no result: CHO parental Ca, OX1R antag-1, OX1R antag-2)
O=C1N/C(=N\N=C\c2ccc3ncccc3c2)SC1Cc1ccc(SC(F)F)cc1 (configuration not stated)	none
CCOc1cc(/C=C2/NC(=O)NC2=O)cc([N+](=O)[O-])c1O	OX1R antag-1 80 | OX1R HTRF confirm inactive | CHO-K1 HTRF cnt 74
O=C(OCCN=C1NS(=O)(=O)c2ccccc21)c1ccccc1	none
CCN(CC)CCCNC1=C(Cl)C(=O)c2ccccc2C1=O	OX1R antag-1 85.6 | OX1R HTRF confirm 87.5 | CHO-K1 HTRF cnt 113.2
CCS(=O)(=O)N1Cc2cc(C(=O)NCCOC)nc(-c3cccc(-c4ccncc4)c3)c2[C@@H]1CCO	none (no result: CHO parental Ca, OX1R antag-1, OX1R antag-2)
